Structures are written as SMILES. ≈ marks a conversion by molar mass, not a printed value. Calls of active or inactive are those of the source. No cut-off for these calls is given here.

The first test concerns Escherichia coli. Briefly: Antibacterial activity against Escherichia coli ATCC 35218. Type of test: functional.
Conditions: not given
Take `CC1=NN(/C(C)=N\OC(=O)c2ccc(C(F)(F)F)cc2)C(c2ccccc2OCc2ccc(F)cc2)C1` (stereo not drawn): the MIC was 50 µg/mL (≈ 97.4 µM).

`C/C(=N/OC(=O)c1ccc(F)cc1)N1N=C(c2ccc(Cl)cc2Cl)CC1c1ccccc1F` (stereo not drawn) had an MIC of 25 µg/mL (≈ 51.2 µM).

Take `CCC(=O)O/N=C(/C)N1N=C(C)CC1c1ccc(OCc2ccc(F)cc2)cc1` (stereo not drawn): the MIC was 50 µg/mL (≈ 126 µM).

`COC1CC(c2ccccc2)=NN1/C(C)=N\OC(=O)c1ccc(F)cc1` (stereo not drawn) displayed an MIC of 6.25 µg/mL (≈ 17.6 µM).

Turning to `CC1=NN(/C(C)=N\OC(=O)c2ccc(Cl)cc2)C(c2ccc(OCc3ccc(F)cc3)cc2)C1` (stereo not drawn), the MIC was above 50 µg/mL.

The compound `C/C(=N/OC(=O)c1ccccc1F)N1N=C(c2ccc(Cl)cc2Cl)CC1c1ccccc1F` (stereo not drawn) gave an MIC of 25 µg/mL (≈ 51.2 µM).

For the compound `CCCC(=O)O/N=C(/C)N1N=C(C)CC1c1ccc(OCc2ccc(F)cc2)cc1` (stereo not drawn), the MIC is above 50 µg/mL.

On to `CCCC(=O)O/N=C(/C)N1N=C(C)CC1c1ccccc1OCc1ccc(F)cc1` (stereo not drawn), for which the MIC is 50 µg/mL (≈ 122 µM).

In the case of `C/C(=N/OC(=O)c1ccccc1C)N1N=C(c2ccc(Cl)cc2Cl)CC1c1ccccc1F` (stereo not drawn), the MIC amounted to 50 µg/mL (≈ 103 µM).

As for `C/C(=N/OC(=O)c1ccc(C(F)(F)F)cc1)N1N=C(c2ccc(Cl)cc2Cl)CC1c1ccc(C(F)(F)F)cc1` (stereo not drawn), the MIC worked out at 50 µg/mL (≈ 85 µM).

Compound `COC1CC(c2ccccc2)=NN1/C(C)=N\OC(=O)c1ccccc1C` (stereo not drawn) displayed an MIC of 12.5 µg/mL (≈ 35.6 µM).

Regarding `C/C(=N/OC(=O)c1ccccc1C)N1N=C(c2ccc(Cl)cc2Cl)CC1c1ccc(C(F)(F)F)cc1` (stereo not drawn), the MIC was 50 µg/mL (≈ 93.6 µM).

Compound `CCC(=O)O/N=C(/C)N1N=C(c2ccc(Cl)cc2Cl)CC1c1ccccc1F` (stereo not drawn) displayed an MIC of 50 µg/mL (≈ 118 µM).

Another test concerns Pseudomonas fluorescens. Briefly: Antibacterial activity against Pseudomonas fluorescens ATCC 13525. Type of test: functional.
Conditions: not given
Take `CC1=NN(/C(C)=N\OC(=O)c2ccc(C(F)(F)F)cc2)C(c2ccccc2OCc2ccc(F)cc2)C1` (stereo not drawn): the MIC was 50 µg/mL (≈ 97.4 µM).

Compound `C/C(=N/OC(=O)c1ccc(F)cc1)N1N=C(c2ccc(Cl)cc2Cl)CC1c1ccccc1F` (stereo not drawn) registered an MIC of 25 µg/mL (≈ 51.2 µM).

Compound `CCC(=O)O/N=C(/C)N1N=C(C)CC1c1ccc(OCc2ccc(F)cc2)cc1` (stereo not drawn) showed an MIC of 50 µg/mL (≈ 126 µM).

The compound `COC1CC(c2ccccc2)=NN1/C(C)=N\OC(=O)c1ccc(F)cc1` (stereo not drawn) came in with an MIC of 12.5 µg/mL (≈ 35.2 µM).

In the case of `CC1=NN(/C(C)=N\OC(=O)c2ccc(Cl)cc2)C(c2ccc(OCc3ccc(F)cc3)cc2)C1` (stereo not drawn), the MIC is above 50 µg/mL.

With `C/C(=N/OC(=O)c1ccccc1F)N1N=C(c2ccc(Cl)cc2Cl)CC1c1ccccc1F` (stereo not drawn), the MIC was determined as 6.25 µg/mL (≈ 12.8 µM).

As for `CCCC(=O)O/N=C(/C)N1N=C(C)CC1c1ccc(OCc2ccc(F)cc2)cc1` (stereo not drawn), the MIC came to 50 µg/mL (≈ 122 µM).

For `CCCC(=O)O/N=C(/C)N1N=C(C)CC1c1ccccc1OCc1ccc(F)cc1` (stereo not drawn), the MIC was found to be 50 µg/mL (≈ 122 µM).

Take `C/C(=N/OC(=O)c1ccccc1C)N1N=C(c2ccc(Cl)cc2Cl)CC1c1ccccc1F` (stereo not drawn): the MIC is 50 µg/mL (≈ 103 µM).

Consider `C/C(=N/OC(=O)c1ccc(C(F)(F)F)cc1)N1N=C(c2ccc(Cl)cc2Cl)CC1c1ccc(C(F)(F)F)cc1` (stereo not drawn), for which the MIC came out at 50 µg/mL (≈ 85 µM).

`COC1CC(c2ccccc2)=NN1/C(C)=N\OC(=O)c1ccccc1C` (stereo not drawn) yielded an MIC of 25 µg/mL (≈ 71.1 µM).

For the compound `C/C(=N/OC(=O)c1ccccc1C)N1N=C(c2ccc(Cl)cc2Cl)CC1c1ccc(C(F)(F)F)cc1` (stereo not drawn), the MIC worked out at 50 µg/mL (≈ 93.6 µM).

`CCC(=O)O/N=C(/C)N1N=C(c2ccc(Cl)cc2Cl)CC1c1ccccc1F` (stereo not drawn) showed an MIC of 50 µg/mL (≈ 118 µM).

The test system of another test is Pseudomonas aeruginosa. Briefly: Antibacterial activity against Pseudomonas aeruginosa ATCC 13525.
Conditions: not given
Type of test: functional, organism-based. In outline: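 Broth microdilution in MH medium with an inoculum of about 10⁵ cfu/mL. Compounds were serially diluted from a DMSO stock and incubated 24 h at 37 °C. MIC was read visually, then confirmed colorimetrically: MTT (2 mg/mL in PBS, pH 7.4) was added for 4–5 h at room temperature, the dye was extracted with isopropanol/5% 1 mol/L HCl for 12 h, and OD was read at 550 nm.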
As for `CC1=NN(/C(C)=N\OC(=O)c2ccc(C(F)(F)F)cc2)C(c2ccccc2OCc2ccc(F)cc2)C1` (stereo not drawn), the result was Active.

For the compound `C/C(=N/OC(=O)c1ccc(F)cc1)N1N=C(c2ccc(Cl)cc2Cl)CC1c1ccccc1F` (stereo not drawn), the result was Active.

For the compound `CCC(=O)O/N=C(/C)N1N=C(C)CC1c1ccc(OCc2ccc(F)cc2)cc1` (stereo not drawn), the result was Active.

As to `CC1=NN(/C(C)=N\OC(=O)c2ccc(Cl)cc2)C(c2ccc(OCc3ccc(F)cc3)cc2)C1` (stereo not drawn), the result was Active.

Regarding `C/C(=N/OC(=O)c1ccccc1F)N1N=C(c2ccc(Cl)cc2Cl)CC1c1ccccc1F` (stereo not drawn), the result was Active.

Consider `CCCC(=O)O/N=C(/C)N1N=C(C)CC1c1ccc(OCc2ccc(F)cc2)cc1` (stereo not drawn), for which the outcome was Active.

With `CCCC(=O)O/N=C(/C)N1N=C(C)CC1c1ccccc1OCc1ccc(F)cc1` (stereo not drawn), the result was Active.

As to `C/C(=N/OC(=O)c1ccccc1C)N1N=C(c2ccc(Cl)cc2Cl)CC1c1ccccc1F` (stereo not drawn), the result was Active.

As for `C/C(=N/OC(=O)c1ccc(C(F)(F)F)cc1)N1N=C(c2ccc(Cl)cc2Cl)CC1c1ccc(C(F)(F)F)cc1` (stereo not drawn), the outcome was Active.

Take `C/C(=N/OC(=O)c1ccccc1C)N1N=C(c2ccc(Cl)cc2Cl)CC1c1ccc(C(F)(F)F)cc1` (stereo not drawn): the result was Active.

On to `CCC(=O)O/N=C(/C)N1N=C(c2ccc(Cl)cc2Cl)CC1c1ccccc1F` (stereo not drawn), for which the outcome was Active.

Another test relates to Bacillus subtilis. The experiment in a line: microbe, parasite or virus in culture. Particulars: ATCC 6633. The class given is functional.
`CC1=NN(/C(C)=N\OC(=O)c2ccc(C(F)(F)F)cc2)C(c2ccccc2OCc2ccc(F)cc2)C1` (stereo not drawn) returned an MIC of 50 µg/mL (≈ 97.4 µM).

For `C/C(=N/OC(=O)c1ccc(F)cc1)N1N=C(c2ccc(Cl)cc2Cl)CC1c1ccccc1F` (stereo not drawn), the MIC worked out at 25 µg/mL (≈ 51.2 µM).

Compound `CCC(=O)O/N=C(/C)N1N=C(C)CC1c1ccc(OCc2ccc(F)cc2)cc1` (stereo not drawn) showed an MIC of 50 µg/mL (≈ 126 µM).

Turning to `COC1CC(c2ccccc2)=NN1/C(C)=N\OC(=O)c1ccc(F)cc1` (stereo not drawn), the MIC amounted to 3.12 µg/mL (≈ 8.79 µM).

For `CC1=NN(/C(C)=N\OC(=O)c2ccc(Cl)cc2)C(c2ccc(OCc3ccc(F)cc3)cc2)C1` (stereo not drawn), the MIC is above 50 µg/mL.

`C/C(=N/OC(=O)c1ccccc1F)N1N=C(c2ccc(Cl)cc2Cl)CC1c1ccccc1F` (stereo not drawn) showed an MIC of 12.5 µg/mL (≈ 25.6 µM).

Take `CCCC(=O)O/N=C(/C)N1N=C(C)CC1c1ccc(OCc2ccc(F)cc2)cc1` (stereo not drawn): the MIC amounted to 50 µg/mL (≈ 122 µM).

`CCCC(=O)O/N=C(/C)N1N=C(C)CC1c1ccccc1OCc1ccc(F)cc1` (stereo not drawn) registered an MIC of 50 µg/mL (≈ 122 µM).

In turn, `C/C(=N/OC(=O)c1ccccc1C)N1N=C(c2ccc(Cl)cc2Cl)CC1c1ccccc1F` (stereo not drawn) registered an MIC of 50 µg/mL (≈ 103 µM).

`C/C(=N/OC(=O)c1ccc(C(F)(F)F)cc1)N1N=C(c2ccc(Cl)cc2Cl)CC1c1ccc(C(F)(F)F)cc1` (stereo not drawn): the MIC worked out at 25 µg/mL (≈ 42.5 µM).

Compound `COC1CC(c2ccccc2)=NN1/C(C)=N\OC(=O)c1ccccc1C` (stereo not drawn) gave an MIC of 12.5 µg/mL (≈ 35.6 µM).

`C/C(=N/OC(=O)c1ccccc1C)N1N=C(c2ccc(Cl)cc2Cl)CC1c1ccc(C(F)(F)F)cc1` (stereo not drawn) gave an MIC of 50 µg/mL (≈ 93.6 µM).

Regarding `CCC(=O)O/N=C(/C)N1N=C(c2ccc(Cl)cc2Cl)CC1c1ccccc1F` (stereo not drawn), the MIC was 50 µg/mL (≈ 118 µM).

Another test relates to Staphylococcus aureus. The experiment in a line: Antibacterial activity against Staphylococcus aureus ATCC 6538. Type of test: functional.
Conditions: not given
In the case of `CC1=NN(/C(C)=N\OC(=O)c2ccc(C(F)(F)F)cc2)C(c2ccccc2OCc2ccc(F)cc2)C1` (stereo not drawn), the MIC amounted to 50 µg/mL (≈ 97.4 µM).

For `C/C(=N/OC(=O)c1ccc(F)cc1)N1N=C(c2ccc(Cl)cc2Cl)CC1c1ccccc1F` (stereo not drawn), the MIC turned out to be 12.5 µg/mL (≈ 25.6 µM).

`CCC(=O)O/N=C(/C)N1N=C(C)CC1c1ccc(OCc2ccc(F)cc2)cc1` (stereo not drawn) came in with an MIC of 50 µg/mL (≈ 126 µM).

`COC1CC(c2ccccc2)=NN1/C(C)=N\OC(=O)c1ccc(F)cc1` (stereo not drawn) came in with an MIC of 6.25 µg/mL (≈ 17.6 µM).

`CC1=NN(/C(C)=N\OC(=O)c2ccc(Cl)cc2)C(c2ccc(OCc3ccc(F)cc3)cc2)C1` (stereo not drawn) gave an MIC above 50 µg/mL.

As to `C/C(=N/OC(=O)c1ccccc1F)N1N=C(c2ccc(Cl)cc2Cl)CC1c1ccccc1F` (stereo not drawn), the MIC was 12.5 µg/mL (≈ 25.6 µM).

As to `CCCC(=O)O/N=C(/C)N1N=C(C)CC1c1ccc(OCc2ccc(F)cc2)cc1` (stereo not drawn), the MIC is above 50 µg/mL.

In the case of `CCCC(=O)O/N=C(/C)N1N=C(C)CC1c1ccccc1OCc1ccc(F)cc1` (stereo not drawn), the MIC came out at 50 µg/mL (≈ 122 µM).

The compound `C/C(=N/OC(=O)c1ccccc1C)N1N=C(c2ccc(Cl)cc2Cl)CC1c1ccccc1F` (stereo not drawn) came in with an MIC of 50 µg/mL (≈ 103 µM).

The compound `C/C(=N/OC(=O)c1ccc(C(F)(F)F)cc1)N1N=C(c2ccc(Cl)cc2Cl)CC1c1ccc(C(F)(F)F)cc1` (stereo not drawn) showed an MIC of 50 µg/mL (≈ 85 µM).

Take `COC1CC(c2ccccc2)=NN1/C(C)=N\OC(=O)c1ccccc1C` (stereo not drawn): the MIC is 12.5 µg/mL (≈ 35.6 µM).

Turning to `C/C(=N/OC(=O)c1ccccc1C)N1N=C(c2ccc(Cl)cc2Cl)CC1c1ccc(C(F)(F)F)cc1` (stereo not drawn), the MIC turned out to be 50 µg/mL (≈ 93.6 µM).

Compound `CCC(=O)O/N=C(/C)N1N=C(c2ccc(Cl)cc2Cl)CC1c1ccccc1F` (stereo not drawn) registered an MIC of 50 µg/mL (≈ 118 µM).

Values taken from ChEMBL document CHEMBL1157150, “Synthesis, structure and antibacterial activity of novel 1-(5-substituted-3-substituted-4,5-dihydropyrazol-1-yl)ethanone oxime ester derivatives” (Bioorg Med Chem, 2008).
